# Read-outs that look alike come from different tables or passages of the source.
# Columns and labels:
# [1] = system: bone marrow; settings: at its MTD, normal mouse model; cited from earlier work
# [2] = patients with solid tumors, up to 75 mg/m^2/28-day cycle; cited from earlier work
# [3] = Renal excretion of vosaroxin and metabolites in urine, 24 h after first dose; format: in vivo, human; settings: 24 h after first dose, 18 and 27 mg/m^2 weekly, eight patients
# [4] = format: in vivo, human
# Procedure, shortened: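 Open-label 3+3-type escalation in cohorts of 3–6, starting at 18 mg/m2 weekly (days 1, 8, 15) or 9 mg/m2 twice weekly (days 1, 4, 8, 11), 28-day cycles, with modified Fibonacci increments. A cohort was expanded to 6 on any DLT. MTD was the level below that with ≥2/6 DLTs. DLT was assessed in cycle 1 through day 29. Toxicity was graded by NCI CTCAE v3.0. One 25% dose reduction was allowed, with supportive care permitted.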
# [5] = twice weekly (n = 31), Grade 1 or 2
# [6] = twice weekly (n = 31), Grade ≥3
# [7] = two patients with CR, weekly schedule
compound,measurement,setting,value
"CN[C@H]1CN(c2ccc3c(=O)c(C(=O)O)cn(-c4nccs4)c3n2)C[C@@H]1OC [vosaroxin, (+)-1,4-dihydro-7-(trans-3-methoxy-4-methylamino-1-pyrrolidinyl)-4-oxo-1-(2-thiazolyl)-1,8-naphthyridine-3-carboxylic acid]",Bone marrow ablation compared with cytarabine,[1],ablated bone marrow more potently than cytarabine
same,Primary DLT,[2],myelosuppression
same,Average renal excretion of the total dose infused,[3],2.35%
same,30-day all-cause mortality rate,[4]; 73 treated patients,11%
same,Deaths within 30 days after the first dose,[4]; 73 treated patients,Eight
same,"Abdominal pain, % of patients","[4]; Total (n = 73), All grades",22%
same,"Abdominal pain, No. of patients","[4]; Total (n = 73), All grades",16
same,"Anorexia, No. of patients","[4]; Total (n = 73), All grades",30
same,"Diarrhea, % of patients","[4]; Total (n = 73), All grades",49%
same,"Diarrhea, No. of patients","[4]; Total (n = 73), All grades",36
same,"Nausea, % of patients","[4]; Total (n = 73), All grades",63%
same,"Nausea, No. of patients","[4]; Total (n = 73), All grades",46
same,"Peripheral edema, % of patients","[4]; Total (n = 73), All grades",34%
same,"Peripheral edema, No. of patients","[4]; Total (n = 73), All grades",25
same,"Petechiae, % of patients","[4]; Total (n = 73), All grades",21%
same,"Petechiae, No. of patients","[4]; Total (n = 73), All grades",15
same,"Pleural effusion, % of patients","[4]; Total (n = 73), All grades",22%
same,"Pleural effusion, No. of patients","[4]; Total (n = 73), All grades",16
same,"Pyrexia, % of patients","[4]; Total (n = 73), All grades",29%
same,"Pyrexia, No. of patients","[4]; Total (n = 73), All grades",21
same,"Stomatitis, % of patients","[4]; Total (n = 73), All grades",29%
same,"Stomatitis, No. of patients","[4]; Total (n = 73), All grades",21
same,"Clinical manifestation of QTc prolongation, such as torsades de pointes",[4]; all treated patients,No clinical manifestation of QTc prolongation
same,"Stomatitis duration, range",[4]; cycle 1,5 to 39 days
same,Stomatitis median duration,[4]; cycle 1,15 days
same,Stomatitis median onset,[4]; cycle 1,14 days
same,"Stomatitis onset, range",[4]; cycle 1,3 to 20 days
same,Patients experiencing stomatitis grade 1–2,"[4]; cycle 1, overall",12%
same,Patients experiencing stomatitis grade ≥3,"[4]; cycle 1, overall",15%
same,Patients experiencing stomatitis of any grade,"[4]; cycle 1, overall",27%
same,Treatment-related hepatic or renal dysfunction,[4]; doses up to 90 mg/m^2 weekly and 50 mg/m^2 twice weekly,No grade 3 or greater treatment-related hepatic or renal dysfunction was reported
same,"Time of death after first dose, range",[4]; eight deaths within 30 days,11 to 30 days
same,Dose-limiting toxicity (DLT),"[4]; patients with advanced leukemia, both schedules",stomatitis
same,"Abdominal pain, % of patients",[4]; [5],10%
same,"Abdominal pain, No. of patients",[4]; [5],3
same,"Anorexia, % of patients",[4]; [5],39%
same,"Anorexia, No. of patients",[4]; [5],12
same,"Diarrhea, % of patients",[4]; [5],39%
same,"Diarrhea, No. of patients",[4]; [5],12
same,"Dyspnea, No. of patients",[4]; [5],10
same,"Fatigue, No. of patients",[4]; [5],14
same,"Febrile neutropenia, % of patients",[4]; [5],0%
same,"Febrile neutropenia, No. of patients",[4]; [5],0
same,"Infection (20 individual adverse event terms), No. of patients",[4]; [5],10
same,"Nausea, % of patients",[4]; [5],68%
same,"Nausea, No. of patients",[4]; [5],21
same,"Peripheral edema, % of patients",[4]; [5],29%
same,"Peripheral edema, No. of patients",[4]; [5],9
same,"Petechiae, % of patients",[4]; [5],19%
same,"Petechiae, No. of patients",[4]; [5],6
same,"Pleural effusion, % of patients",[4]; [5],16%
same,"Pleural effusion, No. of patients",[4]; [5],5
same,"Pyrexia, % of patients",[4]; [5],19%
same,"Pyrexia, No. of patients",[4]; [5],6
same,"Stomatitis, % of patients",[4]; [5],19%
same,"Stomatitis, No. of patients",[4]; [5],6
same,"Abdominal pain, % of patients",[4]; [6],3%
same,"Abdominal pain, No. of patients",[4]; [6],1
same,"Anorexia, % of patients",[4]; [6],0%
same,"Anorexia, No. of patients",[4]; [6],0
same,"Diarrhea, % of patients",[4]; [6],3%
same,"Diarrhea, No. of patients",[4]; [6],1
same,"Dyspnea, % of patients",[4]; [6],3%
same,"Dyspnea, No. of patients",[4]; [6],1
same,"Fatigue, % of patients",[4]; [6],0%
same,"Fatigue, No. of patients",[4]; [6],0
same,"Febrile neutropenia, No. of patients",[4]; [6],15
same,"Infection (20 individual adverse event terms), No. of patients",[4]; [6],11
same,"Nausea, % of patients",[4]; [6],3%
same,"Nausea, No. of patients",[4]; [6],1
same,"Peripheral edema, % of patients",[4]; [6],0%
same,"Peripheral edema, No. of patients",[4]; [6],0
same,"Petechiae, % of patients",[4]; [6],3%
same,"Petechiae, No. of patients",[4]; [6],1
same,"Pleural effusion, % of patients",[4]; [6],3%
same,"Pleural effusion, No. of patients",[4]; [6],1
same,"Pyrexia, No. of patients",[4]; [6],4
same,"Stomatitis, % of patients",[4]; [6],19%
same,"Stomatitis, No. of patients",[4]; [6],6
same,Time to recovery of peripheral absolute neutrophil counts to >1×10^9/l,[4]; [7],50 days
same,Time to recovery of platelets to ≥100×10^9/l,[4]; [7],28 days
same,"Abdominal pain, No. of patients","[4]; weekly (n = 42), Grade 1 or 2",11
same,"Diarrhea, % of patients","[4]; weekly (n = 42), Grade 1 or 2",52%
same,"Diarrhea, No. of patients","[4]; weekly (n = 42), Grade 1 or 2",22
same,"Dyspnea, % of patients","[4]; weekly (n = 42), Grade 1 or 2",31%
same,"Fatigue, No. of patients","[4]; weekly (n = 42), Grade 1 or 2",19
same,"Febrile neutropenia, % of patients","[4]; weekly (n = 42), Grade 1 or 2",0%
same,"Febrile neutropenia, No. of patients","[4]; weekly (n = 42), Grade 1 or 2",0
same,"Infection (20 individual adverse event terms), % of patients","[4]; weekly (n = 42), Grade 1 or 2",12%
same,"Infection (20 individual adverse event terms), No. of patients","[4]; weekly (n = 42), Grade 1 or 2",5
same,"Nausea, % of patients","[4]; weekly (n = 42), Grade 1 or 2",57%
same,"Nausea, No. of patients","[4]; weekly (n = 42), Grade 1 or 2",24
same,"Peripheral edema, % of patients","[4]; weekly (n = 42), Grade 1 or 2",36%
same,"Peripheral edema, No. of patients","[4]; weekly (n = 42), Grade 1 or 2",15
same,"Petechiae, % of patients","[4]; weekly (n = 42), Grade 1 or 2",19%
same,"Petechiae, No. of patients","[4]; weekly (n = 42), Grade 1 or 2",8
same,"Pleural effusion, % of patients","[4]; weekly (n = 42), Grade 1 or 2",21%
same,"Pleural effusion, No. of patients","[4]; weekly (n = 42), Grade 1 or 2",9
same,"Pyrexia, No. of patients","[4]; weekly (n = 42), Grade 1 or 2",10
same,"Stomatitis, % of patients","[4]; weekly (n = 42), Grade 1 or 2",10%
same,"Stomatitis, No. of patients","[4]; weekly (n = 42), Grade 1 or 2",4
same,"Abdominal pain, % of patients","[4]; weekly (n = 42), Grade ≥3",2%
same,"Abdominal pain, No. of patients","[4]; weekly (n = 42), Grade ≥3",1
same,"Anorexia, % of patients","[4]; weekly (n = 42), Grade ≥3",2%
same,"Anorexia, No. of patients","[4]; weekly (n = 42), Grade ≥3",1
same,"Diarrhea, % of patients","[4]; weekly (n = 42), Grade ≥3",2%
same,"Diarrhea, No. of patients","[4]; weekly (n = 42), Grade ≥3",1
same,"Dyspnea, % of patients","[4]; weekly (n = 42), Grade ≥3",0%
same,"Dyspnea, No. of patients","[4]; weekly (n = 42), Grade ≥3",0
same,"Fatigue, % of patients","[4]; weekly (n = 42), Grade ≥3",2%
same,"Fatigue, No. of patients","[4]; weekly (n = 42), Grade ≥3",1
same,"Febrile neutropenia, No. of patients","[4]; weekly (n = 42), Grade ≥3",28
same,"Infection (20 individual adverse event terms), No. of patients","[4]; weekly (n = 42), Grade ≥3",22
same,"Nausea, % of patients","[4]; weekly (n = 42), Grade ≥3",0%
same,"Nausea, No. of patients","[4]; weekly (n = 42), Grade ≥3",0
same,"Peripheral edema, % of patients","[4]; weekly (n = 42), Grade ≥3",2%
same,"Peripheral edema, No. of patients","[4]; weekly (n = 42), Grade ≥3",1
same,"Petechiae, % of patients","[4]; weekly (n = 42), Grade ≥3",0%
same,"Petechiae, No. of patients","[4]; weekly (n = 42), Grade ≥3",0
same,"Pleural effusion, % of patients","[4]; weekly (n = 42), Grade ≥3",2%
same,"Pleural effusion, No. of patients","[4]; weekly (n = 42), Grade ≥3",1
same,"Pyrexia, % of patients","[4]; weekly (n = 42), Grade ≥3",2%
same,"Pyrexia, No. of patients","[4]; weekly (n = 42), Grade ≥3",1
same,"Stomatitis, % of patients","[4]; weekly (n = 42), Grade ≥3",12%
same,"Stomatitis, No. of patients","[4]; weekly (n = 42), Grade ≥3",5
same,Patients with grade 3 stomatitis as DLT,[4]; weekly schedule,five
